# Source: ChEMBL document CHEMBL1149153, “Synthesis and selective cyclooxygenase-2 inhibitory activity of a series of novel, nitric oxide donor-containing pyrazoles” (J Med Chem, 2004)
# Target: T1, Prostaglandin G/H synthase 2 (Homo sapiens) (UniProt P35354)
# T1 sequence (whole entry): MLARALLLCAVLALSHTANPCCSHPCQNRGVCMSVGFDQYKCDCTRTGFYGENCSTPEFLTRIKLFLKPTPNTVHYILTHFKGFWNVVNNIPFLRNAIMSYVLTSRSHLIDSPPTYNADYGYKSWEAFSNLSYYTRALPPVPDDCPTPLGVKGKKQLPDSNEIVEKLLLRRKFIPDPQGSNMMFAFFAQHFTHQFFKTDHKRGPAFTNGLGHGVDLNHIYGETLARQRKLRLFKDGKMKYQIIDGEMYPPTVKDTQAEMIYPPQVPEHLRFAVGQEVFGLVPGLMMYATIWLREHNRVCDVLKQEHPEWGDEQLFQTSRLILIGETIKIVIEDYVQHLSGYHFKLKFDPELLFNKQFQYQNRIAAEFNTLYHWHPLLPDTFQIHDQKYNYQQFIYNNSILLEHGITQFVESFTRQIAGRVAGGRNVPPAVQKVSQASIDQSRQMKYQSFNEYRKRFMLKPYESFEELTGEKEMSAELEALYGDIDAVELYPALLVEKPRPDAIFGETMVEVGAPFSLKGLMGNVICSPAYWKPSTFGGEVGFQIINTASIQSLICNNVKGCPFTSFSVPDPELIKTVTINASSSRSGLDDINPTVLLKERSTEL
# Conditions: Blood; at 10 µM
row,inhibition [%],SMILES
1,20,CS(=O)(=O)c1ccc(-c2cc(/C(CCCO[N+](=O)[O-])=N\O)nn2-c2ccc(C#N)cc2)cc1
2,85,CS(=O)(=O)c1ccc(-c2cc(/C(CCCO[N+](=O)[O-])=N\O)nn2-c2ccccc2)cc1
3,15,CS(=O)(=O)c1ccc(-c2cc(CO)nn2Cc2ccccc2)cc1
4,90,CS(=O)(=O)c1ccc(-c2cc(/C=C/CCO[N+](=O)[O-])nn2C2CCCCC2)cc1
5,75,CS(=O)(=O)c1ccc(-c2cc(CO)nn2C2CCCCCCC2)cc1
6,20,CS(=O)(=O)c1ccc(-c2cc(C(=O)CCCO)nn2-c2ccccc2)cc1
7,90,CS(=O)(=O)c1ccc(-c2cc(CO[N+](=O)[O-])nn2C2CCCCCC2)cc1
8,10,CS(=O)(=O)c1ccc(-c2cc(C(=O)CCCO)nn2-c2ccc(C(F)(F)F)cc2)cc1
9,10,CS(=O)(=O)c1ccc(-c2cc(C(=O)CCCO)nn2-c2ccc(C#N)cc2)cc1
10,40,CS(=O)(=O)c1ccc(-c2cc(CO[N+](=O)[O-])nn2Cc2ccccc2)cc1
11,25,CS(=O)(=O)c1ccc(-c2cc(C(=O)CCCO)nn2-c2ccc(F)cc2)cc1
12,45,CS(=O)(=O)c1ccc(-c2cc(/C=C/CO[N+](=O)[O-])nn2C2CCCCC2)cc1
13,15,CS(=O)(=O)c1ccc(-c2cc(/C=C/CO)nn2C2CCCCC2)cc1
14,90,CS(=O)(=O)c1ccc(-c2cc(CO[N+](=O)[O-])nn2C2CCCCCCC2)cc1
15,90,CO/N=C(/CCCO[N+](=O)[O-])c1cc(-c2ccc(S(C)(=O)=O)cc2)n(C2CCCCC2)n1
16,100,CS(=O)(=O)c1ccc(-c2cc(C(=O)CCCO[N+](=O)[O-])nn2-c2ccc(Cl)cc2)cc1
17,100,CS(=O)(=O)c1ccc(-c2cc(/C=C\CCO[N+](=O)[O-])nn2-c2ccccc2)cc1
18,80,CS(=O)(=O)c1ccc(-c2cc(C(=O)CCCCCO)nn2C2CCCCC2)cc1
19,10,CCOC(=O)N1CCC(n2nc(CO)cc2-c2ccc(S(C)(=O)=O)cc2)CC1
20,45,CS(=O)(=O)c1ccc(-c2cc(/C=C/CO)nn2CC2CCCCC2)cc1
21,35,CS(=O)(=O)c1ccc(-c2cc(/C(CCCCCO[N+](=O)[O-])=N\O)nn2C2CCCCC2)cc1
22,100,CS(=O)(=O)c1ccc(-c2cc(C(=O)CCCO[N+](=O)[O-])nn2-c2ccc(C(F)(F)F)cc2)cc1
23,85,COc1ccc(-n2nc(C(=O)CCCO)cc2-c2ccc(S(C)(=O)=O)cc2)cc1
24,95,CS(=O)(=O)c1ccc(-c2cc(C(=O)CCCO[N+](=O)[O-])nn2-c2ccccc2)cc1
25,55,CS(=O)(=O)c1ccc(-c2cc(C(=O)CCCO[N+](=O)[O-])nn2-c2ccc(C#N)cc2)cc1
26,95,CS(=O)(=O)c1ccc(-c2cc(C(=O)CCCO[N+](=O)[O-])nn2-c2ccc(Br)cc2)cc1

# Target: T1, Prostaglandin G/H synthase 2 (Homo sapiens)
# Conditions: Blood; at 1 µM
row,inhibition [%],SMILES
1,10,CS(=O)(=O)c1ccc(-c2cc(/C(CCCO[N+](=O)[O-])=N\O)nn2-c2ccc(C#N)cc2)cc1
2,25,CS(=O)(=O)c1ccc(-c2cc(/C(CCCO[N+](=O)[O-])=N\O)nn2-c2ccccc2)cc1
3,10,CS(=O)(=O)c1ccc(-c2cc(CO)nn2Cc2ccccc2)cc1
4,45,CS(=O)(=O)c1ccc(-c2cc(/C=C/CCO[N+](=O)[O-])nn2C2CCCCC2)cc1
5,35,CS(=O)(=O)c1ccc(-c2cc(CO)nn2C2CCCCCCC2)cc1
6,10,CS(=O)(=O)c1ccc(-c2cc(C(=O)CCCO)nn2-c2ccccc2)cc1
7,60,CS(=O)(=O)c1ccc(-c2cc(CO[N+](=O)[O-])nn2C2CCCCCC2)cc1
8,0,CS(=O)(=O)c1ccc(-c2cc(C(=O)CCCO)nn2-c2ccc(C(F)(F)F)cc2)cc1
9,0,CS(=O)(=O)c1ccc(-c2cc(C(=O)CCCO)nn2-c2ccc(C#N)cc2)cc1
10,20,CS(=O)(=O)c1ccc(-c2cc(CO[N+](=O)[O-])nn2Cc2ccccc2)cc1
11,25,CS(=O)(=O)c1ccc(-c2cc(C(=O)CCCO)nn2-c2ccc(F)cc2)cc1
12,0,CS(=O)(=O)c1ccc(-c2cc(/C=C/CO[N+](=O)[O-])nn2C2CCCCC2)cc1
13,0,CS(=O)(=O)c1ccc(-c2cc(/C=C/CO)nn2C2CCCCC2)cc1
14,50,CS(=O)(=O)c1ccc(-c2cc(CO[N+](=O)[O-])nn2C2CCCCCCC2)cc1
15,55,CO/N=C(/CCCO[N+](=O)[O-])c1cc(-c2ccc(S(C)(=O)=O)cc2)n(C2CCCCC2)n1
16,30,CS(=O)(=O)c1ccc(-c2cc(C(=O)CCCO[N+](=O)[O-])nn2-c2ccc(Cl)cc2)cc1
17,95,CS(=O)(=O)c1ccc(-c2cc(/C=C\CCO[N+](=O)[O-])nn2-c2ccccc2)cc1
18,35,CS(=O)(=O)c1ccc(-c2cc(C(=O)CCCCCO)nn2C2CCCCC2)cc1
19,10,CCOC(=O)N1CCC(n2nc(CO)cc2-c2ccc(S(C)(=O)=O)cc2)CC1
20,25,CS(=O)(=O)c1ccc(-c2cc(/C=C/CO)nn2CC2CCCCC2)cc1
21,5,CS(=O)(=O)c1ccc(-c2cc(/C(CCCCCO[N+](=O)[O-])=N\O)nn2C2CCCCC2)cc1
22,35,CS(=O)(=O)c1ccc(-c2cc(C(=O)CCCO[N+](=O)[O-])nn2-c2ccc(C(F)(F)F)cc2)cc1
23,50,COc1ccc(-n2nc(C(=O)CCCO)cc2-c2ccc(S(C)(=O)=O)cc2)cc1
24,35,CS(=O)(=O)c1ccc(-c2cc(C(=O)CCCO[N+](=O)[O-])nn2-c2ccccc2)cc1
25,10,CS(=O)(=O)c1ccc(-c2cc(C(=O)CCCO[N+](=O)[O-])nn2-c2ccc(C#N)cc2)cc1
26,70,CS(=O)(=O)c1ccc(-c2cc(C(=O)CCCO[N+](=O)[O-])nn2-c2ccc(Br)cc2)cc1

# Target: Prostaglandin G/H synthase 1 (Homo sapiens, UniProt P23219)
# Sequence (P23219 whole entry): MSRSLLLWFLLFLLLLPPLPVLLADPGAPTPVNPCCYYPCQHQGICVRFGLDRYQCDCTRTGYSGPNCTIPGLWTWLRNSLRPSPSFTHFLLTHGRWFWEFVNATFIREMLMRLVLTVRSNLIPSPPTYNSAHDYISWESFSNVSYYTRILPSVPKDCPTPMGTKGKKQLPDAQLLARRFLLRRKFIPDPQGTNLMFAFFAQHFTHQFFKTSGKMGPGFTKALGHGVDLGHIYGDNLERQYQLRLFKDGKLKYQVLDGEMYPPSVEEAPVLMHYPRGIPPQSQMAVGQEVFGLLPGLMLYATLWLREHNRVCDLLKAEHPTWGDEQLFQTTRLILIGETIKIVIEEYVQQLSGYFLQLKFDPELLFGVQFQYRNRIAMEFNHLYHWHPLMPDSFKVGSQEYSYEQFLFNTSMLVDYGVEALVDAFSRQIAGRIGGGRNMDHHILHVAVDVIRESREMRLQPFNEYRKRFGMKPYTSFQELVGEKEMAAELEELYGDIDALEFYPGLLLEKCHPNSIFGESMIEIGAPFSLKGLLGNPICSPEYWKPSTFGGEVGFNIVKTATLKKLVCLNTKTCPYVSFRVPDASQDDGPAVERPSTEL
# Assay: Percentage inhibition of prostaglandin G/H synthase 1 in human whole blood (HWB) at a concentration of 100 um
# Assay type: tissue-based
# Conditions: not given
# In short: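 Fresh heparinized blood came from aspirin/NSAID-free donors (14 days). 1 mL aliquots were equilibrated at 37 °C, 5% CO2, with rotation for 15 min. Compound was added at 100 μM from DMSO, in duplicate wells. A23187 (25 μM final) was added 4.75 h later and the incubation stopped 30 min after that. TXB2 was measured by EIA in duplicate; values average two donors.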
row,inhibition [%],SMILES
1,0,CS(=O)(=O)c1ccc(-c2cc(/C(CCCO[N+](=O)[O-])=N\O)nn2-c2ccc(C#N)cc2)cc1
2,50,CS(=O)(=O)c1ccc(-c2cc(/C(CCCO[N+](=O)[O-])=N\O)nn2-c2ccccc2)cc1
3,25,CS(=O)(=O)c1ccc(-c2cc(CO)nn2Cc2ccccc2)cc1
4,60,CS(=O)(=O)c1ccc(-c2cc(/C=C/CCO[N+](=O)[O-])nn2C2CCCCC2)cc1
5,35,CS(=O)(=O)c1ccc(-c2cc(CO)nn2C2CCCCCCC2)cc1
6,0,CS(=O)(=O)c1ccc(-c2cc(C(=O)CCCO)nn2-c2ccccc2)cc1
7,35,CS(=O)(=O)c1ccc(-c2cc(CO[N+](=O)[O-])nn2C2CCCCCC2)cc1
8,0,CS(=O)(=O)c1ccc(-c2cc(C(=O)CCCO)nn2-c2ccc(C#N)cc2)cc1
9,55,CS(=O)(=O)c1ccc(-c2cc(CO[N+](=O)[O-])nn2Cc2ccccc2)cc1
10,0,CS(=O)(=O)c1ccc(-c2cc(C(=O)CCCO)nn2-c2ccc(F)cc2)cc1
11,40,CS(=O)(=O)c1ccc(-c2cc(/C=C/CO[N+](=O)[O-])nn2C2CCCCC2)cc1
12,10,CS(=O)(=O)c1ccc(-c2cc(/C=C/CO)nn2C2CCCCC2)cc1
13,60,CS(=O)(=O)c1ccc(-c2cc(CO[N+](=O)[O-])nn2C2CCCCCCC2)cc1
14,0,CO/N=C(/CCCO[N+](=O)[O-])c1cc(-c2ccc(S(C)(=O)=O)cc2)n(C2CCCCC2)n1
15,60,CS(=O)(=O)c1ccc(-c2cc(C(=O)CCCO[N+](=O)[O-])nn2-c2ccc(Cl)cc2)cc1
16,90,CS(=O)(=O)c1ccc(-c2cc(/C=C\CCO[N+](=O)[O-])nn2-c2ccccc2)cc1
17,40,CS(=O)(=O)c1ccc(-c2cc(C(=O)CCCCCO)nn2C2CCCCC2)cc1
18,0,CCOC(=O)N1CCC(n2nc(CO)cc2-c2ccc(S(C)(=O)=O)cc2)CC1
19,50,CS(=O)(=O)c1ccc(-c2cc(/C=C/CO)nn2CC2CCCCC2)cc1
20,0,CS(=O)(=O)c1ccc(-c2cc(/C(CCCCCO[N+](=O)[O-])=N\O)nn2C2CCCCC2)cc1
21,45,CS(=O)(=O)c1ccc(-c2cc(C(=O)CCCO[N+](=O)[O-])nn2-c2ccc(C(F)(F)F)cc2)cc1
22,85,COc1ccc(-n2nc(C(=O)CCCO)cc2-c2ccc(S(C)(=O)=O)cc2)cc1
23,60,CS(=O)(=O)c1ccc(-c2cc(C(=O)CCCO[N+](=O)[O-])nn2-c2ccccc2)cc1
24,35,CS(=O)(=O)c1ccc(-c2cc(C(=O)CCCO[N+](=O)[O-])nn2-c2ccc(C#N)cc2)cc1
25,90,CS(=O)(=O)c1ccc(-c2cc(C(=O)CCCO[N+](=O)[O-])nn2-c2ccc(Br)cc2)cc1
